# APJ antagonist: antagonists of human apelin receptor APJ, primary screen, CHO-K1 cells, beta-arrestin complementation, luminescence | P35414 | inhibition, % at 20 µM | 330,000 compounds, 0.32% hits;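 active = inhibition above about 40% at 20 µM, limit read from the data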;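 also: cells challenged with 10 nM apelin-13 agonist together with compound; plate controls were apelin-13 plus DMSO wells for no effect and DMSO wells lacking apelin-13 for full effect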
# CCR6 antagonist: CCR6 receptor antagonists, primary screen, cell-based, CHO-K1, luminescence, beta-arrestin, uHTS; C-C chemokine receptor type 6 (Homo sapiens), P51684; CHO-K1 CCR6 PathHunter beta-arrestin, CCL20-stimulated; inhibition, % at 20 µM; 340,000 compounds, 0.49% hits; AID 493098, 2011;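 active = compounds whose inhibition of the agonist-driven luminescence signal at 20 µM reaches about 50%, limit read from the data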;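 also: cells stimulated with CCL20 at 14 nM final; plate controls were DMSO with CCL20 for no effect and DMSO without agonist for full effect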
# EBI2 antag: EBI2 receptor antagonists, beta-arrestin recruitment, primary screen, cell-based, luminescence, 7a,25-OHC stimulation, uHTS; 7a,25-OHC stimulated; inhibition, % at 5 µM; 360,000 compounds, 0.81% hits; AID 651636, 2012; in the data active = inhibition above about 38%;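 also: enzyme fragment complementation signal reports receptor beta-arrestin coupling in cells; 0% = agonist plus DMSO wells and 100% = wells without agonist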
# CXCR6 block: CXCR6 receptor inhibitors, primary screen, cell-based, beta-arrestin, luminescence, CHO-K1 PathHunter, 1536-well; C-X-C chemokine receptor type 6 (Homo sapiens), O00574; inhibition, % at 20 µM; 360,000 compounds, 0.36% hits; AID 602244, 2012; in the data active = inhibition above about 34%, passing the limit was not always enough;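 also: antagonist mode with CXCL16 agonist at 10 nM final; 0% = 10 nM CXCL16 with DMSO and 100% = unstimulated wells without agonist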
# HTR2A ag: mouse Htr2a agonists via beta-arrestin recruitment, primary screen, cell-based, luminescence; 5-hydroxytryptamine receptor 2A (Mus musculus), P35363; CHO-K1 mHTR2A beta-arrestin complementation; percent of 30 µM serotonin response; activation, % at 7.6 µM; 360,000 compounds, 0.66% hits; AID 624169, 2012;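 active = activation above a run cutoff, the mean activation of all tested compounds plus 3 SD, cut at about 14% in these data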;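 also: 0% = plate median of compound wells and 100% = 30 µM serotonin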
# APJ agonist: agonists of human apelin receptor APJ, primary screen, CHO-K1 cells, PathHunter beta-arrestin, luminescence. activation, % at 20 µM. 330,000 compounds, 0.11% hits. 0% DMSO wells, 100% apelin. P35414;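 active = activation more than six SD over the plate average, tested at 20 µM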;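 also: 0% = DMSO alone and 100% = apelin-13 at 10 nM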
#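 Test system: CHO-K1 APJ beta-arrestin complementation cell line | Compound: Single test compound dose, 20 µM final, 1% DMSO | Incubation: Compound 90 min 25 °C, reagent 1 h | Measured by: beta-gal luminescence | Read-out basis: APJ–arrestin association signal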
# OPRM1 ag: OPRM1 agonists via beta-arrestin recruitment, confirmation, counter-screen for mouse HTR2A agonist project, cell-based, luminescence, single concentration | shares compounds with HTR2A ag | 2,300 compounds, 5.3% hits | U2OS OPRM1 beta-arrestin PathHunter; DMSO 0%, DAMGO 9.3 µM 100% | activation, % at 9.3 µM;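 active = mean activation above the mean of DMSO-only wells plus 3 SD, cut at about 0.5% in these data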
# Target sequence (P35372 whole entry, looked up): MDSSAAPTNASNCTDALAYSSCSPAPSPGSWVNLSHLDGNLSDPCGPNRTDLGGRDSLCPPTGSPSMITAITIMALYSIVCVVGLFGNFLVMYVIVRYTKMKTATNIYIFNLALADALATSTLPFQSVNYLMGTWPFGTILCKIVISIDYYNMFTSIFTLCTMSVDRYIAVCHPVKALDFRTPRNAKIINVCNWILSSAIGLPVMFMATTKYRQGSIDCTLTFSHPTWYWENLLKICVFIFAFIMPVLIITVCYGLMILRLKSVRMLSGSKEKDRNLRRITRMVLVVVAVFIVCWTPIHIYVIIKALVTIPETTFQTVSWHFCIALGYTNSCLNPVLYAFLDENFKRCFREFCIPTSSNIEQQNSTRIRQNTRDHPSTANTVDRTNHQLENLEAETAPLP
# HTR2A ag conf: mouse HTR2A agonists, beta-arrestin recruitment, confirmation, cell-based, luminescence, CHO-K1 PathHunter, triplicate; shares compounds with HTR2A ag; DMSO 0%, 30 µM serotonin 100%; activation, % at 7.6 µM; 2,300 compounds, 19% hits;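 active = mean activation across triplicates above the hit threshold derived in the original primary screen, cut at about 15% in these data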
# The depositor's hits bear a star; nt = no result given. Hits are enriched below; roughly 2.2% of the tested compounds scored in any of these assays.
SMILES,APJ antagonist,CCR6 antagonist,EBI2 antag,CXCR6 block,HTR2A ag,APJ agonist,OPRM1 ag,HTR2A ag conf
Fc1ccc2nc3[nH]c4ccccc4c3nc2c1,-1,14,10,-6,22*,7,0,-1
Cc1[nH]c2ccccc2c1/C=N/NS(=O)(=O)c1ccccc1,-7,2,1,0,-1,-1,nt,nt
CCN(Cc1ccccc1)C(=O)c1cc(-c2ccc(OC)c(OC)c2)nc2ccccc12,-8,9,-6,8,1,3,nt,nt
COc1ccc(CCNC(=O)c2ccc(CSc3ccc(Cl)cc3)o2)cc1OC,nt,nt,29,2,3,nt,nt,nt
O=C(C1CCCCC1)N1CCCn2c1nc1ccccc12,4,-3,2,-23,-6,-3,nt,nt
CCCn1c(=O)c2[nH]c(-c3ccc(OCC(=O)Nc4ccc(C#N)cc4)cc3)nc2n(CCC)c1=O,-1,5,5,3,16*,-1,0,-4
CC(C)OC(=O)N(C)C[C@@H]1OCc2ccccc2-c2c(n(C)c3ccccc23)C(=O)N([C@@H](C)CO)C[C@H]1C,nt,nt,1,9,0,nt,nt,nt
COc1ccc(C2=Nc3ccc(C)cc3C(c3ccccc3)N2CC(=O)NN)cc1 (stereo not given),-2,-21,4,6,-5,-1,nt,nt
Cc1ccc(OCc2nc3ccccc3n2C(C(=O)NC(C)(C)C)c2ccncc2)cc1 (stereo not given),nt,nt,0,nt,-3,nt,nt,nt
O=C(NCCO)/C(=C\c1cccs1)NC(=O)c1cccs1,14,19,-16,-5,24*,4,0,-2
Cc1ccc(SCCN)cc1C,16,5,-13,2,21*,-8,0,13
COc1ccc(S(=O)(=O)NC(C)C(=O)NCc2cccnc2)cc1C (stereo not given),31,2,-12,7,15*,-1,0,-1
COc1ccc(C(=O)NCC(=O)OCC(=O)c2cc(OC)c(OC)c(OC)c2)cc1OC,-4,9,-9,2,15*,0,-1,0
COc1ccc(OC)c(C(=O)c2ccc(C(=O)Nc3ccccc3)cc2)c1,11,-5,-5,-2,-7,2,nt,nt
CC(C)c1[nH]nc2c1C1(CCN(Cc3ccccc3)CC1)C(C#N)=C(N)O2,-14,-1,2,0,31*,-1,-1,-5
CCOC(=O)CSc1ccc(S(=O)(=O)N(CC)CC)cc1[N+](=O)[O-],-23,4,0,0,17*,-1,-1,-4
COc1ccc(C2Nc3ccccc3NC3=C2C(=O)CC(C)(C)C3)cc1OC (stereo not given),-5,8,-10,1,17*,-1,0.7*,8
COc1cccc(N2CCN(S(=O)(=O)c3ccc4nc(-c5ccccc5)[nH]c4c3)CC2)c1,-12,8,18,-8,16*,4,0,-1
COc1ccc2ccccc2c1CN1CCN(C(=O)c2ccco2)CC1,-1,-2,12,3,17*,1,0,130*
O=C1NC[C@H](CCCCN2CCN(CC3CCCCC3)C(=O)C2=O)N(CC2CCCCC2)C1=O,nt,nt,3,-2,-2,nt,nt,nt
Cn1cccc1C(=O)Nc1ccc(N2CCOCC2)cc1,6,8,3,-3,15*,-1,0,2
CC12CCC(C(=O)N(CCCN3CCN(Cc4ccccc4)CC3)C1=O)C2(C)C (stereo not given),8,14,4,2,-2,-1,nt,nt
Cc1ccc(S(=O)(=O)N2[C@H](CC(=O)Oc3ccccc3)OC[C@@H]2C(C)C)cc1,nt,nt,2,nt,-11,nt,nt,nt
COc1ccc2c(CN3CCN(c4ccc(Cl)c(Cl)c4)CC3)cc(=O)oc2c1,nt,nt,1,-1,12,nt,nt,nt
CCCCn1nnnc1C1(C)CCC(=O)N1CCCN1CCOCC1 (stereo not given),nt,nt,-7,6,1,nt,nt,nt
SMILES,APJ antagonist,CCR6 antagonist,EBI2 antag,CXCR6 block,HTR2A ag,APJ agonist,OPRM1 ag,HTR2A ag conf
O=C(Oc1c(Cl)cc(Cl)c2cccnc12)c1cccs1,4,28,15,34,-6,-3,nt,nt
COc1cccc(-c2nc(-c3cccc(C)c3)nc3cc(Cl)ccc23)c1,nt,nt,-5,-3,17*,nt,0,-1
CNc1nc(Oc2ccc3sc(C)nc3c2)c2sccc2n1,nt,nt,-3,-4,1,nt,nt,nt
Cc1cc(NC(=O)c2cccc(S(=O)(=O)N3CCCCC3)c2)no1,2,9,-2,5,18*,-3,0,-1
COc1cccc(Cn2cnc(-c3ccccc3OC)c2-c2cccs2)c1,nt,nt,10,-6,24*,nt,-1,-7
Cc1cc(C)cc(N2CC(C)Cn3c2nc2c3c(=O)[nH]c(=O)n2C)c1 (stereo not given),23,-1,-1,3,-1,-4,nt,nt
CCOc1ccc(CN2CCN(C(=O)c3ccco3)CC2)cc1,2,-2,2,-10,24*,-3,0,130*
Cc1cc(C)c2c(=O)n3c(nc2c1)C(CC(C)C)NC(=O)c1cccnc1-3 (stereo not given),nt,nt,28,-14,-1,nt,nt,nt
Cc1cc(C)cc(N(CC(=O)NCc2ccco2)S(=O)(=O)c2ccccc2)c1,15,2,-7,2,15*,-2,-1,-1
O=C(c1ccc([N+](=O)[O-])cc1)N1CCN(Cc2ccccc2)CC1,2,8,16,-2,2,-3,nt,nt
O=C(Nc1c(-c2ccc(Cl)cc2)[nH][nH]c1=O)c1ccccc1Cl,nt,nt,1,-4,2,nt,nt,nt
COc1ccc(C2CC(c3cccs3)=NN2C(=O)CSc2nc(=O)n3ccc(C)cc3n2)cc1 (stereo not given),16,6,3,11,4,2,nt,nt
O=C(Cc1ccccc1)NNC1CC(=O)N(c2ccc(Oc3ccccc3)cc2)C1=O (stereo not given),-6,0,1,6,17*,4,-1,-2

# Assay outcomes deposited in PubChem BioAssay by several laboratories.
